From ChEMBL document CHEMBL4184121, “Semisynthesis, cytotoxicity, antimalarial evaluation and structure-activity relationship of two series of triterpene derivatives” (Bioorg Med Chem Lett, 2018)

Tests used:
Plasmodium falciparum [1] = assay: Antiplasmodial activity against chloroquine-resistant Plasmodium falciparum W2 infected in human erythrocytes; format: functional, organism-based
Summary of the method: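 P. falciparum W2 grown in fresh human O+ erythrocytes at 2% hematocrit in complete medium, 37 °C. Compounds tested over a 100–3.12 µM dilution series. IC50 estimated from the dose-response curve relative to drug-free control wells (100% parasite viability). Artemisinin run in parallel as control. Triplicates, at least three independent cultures (n = 3).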

[2] = Cytotoxicity against African green monkey Vero cells after 72 hrs by MTT assay; format: cell-based; conditions: chlorocebus sabaeus
Summary of the method: (§1)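 VERO (ATCC CCL-81) and HepG2 (ATCC HB-8065) cells were exposed for 24, 48 or 72 h to an […] dilution series from 400 to 1.56 μM. CC50 was taken from the concentration–response curve. Triplicates, with at least three independent cultures (n = 3).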

[3] = Cytotoxicity against human HepG2 cells after 72 hrs by MTT assay; format: cell-based; summary of the method: as §1
[4] = Selectivity index, ratio of CC50 for human HepG2 cells to IC50 for chloroquine-resistant Plasmodium falciparum W2; format: toxicity; conditions: read-out: Ratio CC50/IC50
Summary of the method: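 SI = HepG2 CC50 / W2 IC50. CC50 came from HepG2 growth inhibition over a 400–1.56 µM dilution series, read at 24, 48 and 72 h. IC50 came from the W2 erythrocyte assay (100–3.12 µM range). Triplicates, at least three independent cultures.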

Plasmodium falciparum [5] = assay: Antiplasmodial activity against Plasmodium falciparum assessed as potentiation of artemisinin-induced antimalarial activity by measuring dose reduction index relative to artemisinin alone; format: functional
Plasmodium falciparum [6] = assay: Antiplasmodial activity against Plasmodium falciparum assessed as combination index in presence of artemisinin; format: functional
Summary of the method: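 Chloroquine-resistant P. falciparum W2 was grown in fresh human O+ erythrocytes at 2% hematocrit in complete medium at 37 °C. Artemisinin was co-tested with the triterpene using the one-point Chou–Talalay method, at a minimum of one combination ratio. CI is the sum of the two FICs: ≤1 synergy, 1–2 additivity, >2 antagonism. Triplicates, n = 3 independent cultures.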

| SMILES | IC50 (Plasmodium falciparum [1]) | CC50 at 72 h [2] | CC50 at 72 h [3] | selectivity ratio [4] | Activity_index (Plasmodium falciparum [5]) | CI (Plasmodium falciparum [6]) |
| --- | --- | --- | --- | --- | --- | --- |
| CC(C)C(=O)O[C@H]1CC[C@]2(C)[C@H]3CC=C4[C@@H]5[C@@H](C)[C@H](C)CC[C@]5(C(=O)O)CC[C@@]4(C)[C@]3(C)CC[C@H]2C1(C)C | > 100 µM | > 400 µM | > 400 µM | – | – | – |
| C[C@H]1[C@H](C)CC[C@]2(C(=O)n3ccnc3)CC[C@]3(C)C(=CC[C@@H]4[C@@]5(C)CCC(=O)C(C)(C)[C@@H]5CC[C@]43C)[C@H]12 | 9.07 µM | > 400 µM | > 400 µM | > 44.1 | – | – |
| C=C(C)[C@@H]1CC[C@]2(C(=O)OC)CC[C@]3(C)[C@H](CC[C@@H]4[C@@]5(C)CC[C@H](OC(=O)C(C)C)C(C)(C)[C@@H]5CC[C@]43C)[C@@H]12 | > 100 µM | > 400 µM | > 400 µM | – | – | – |
| CCCC(=O)O[C@H]1CC[C@]2(C)[C@H]3CC=C4[C@@H]5[C@@H](C)[C@H](C)CC[C@]5(C(=O)n5ccnc5)CC[C@@]4(C)[C@]3(C)CC[C@H]2C1(C)C | 10.4 µM | > 400 µM | > 400 µM | > 38.5 | – | – |
| C=C(C)[C@@H]1CC[C@]2(C(=O)n3ccnc3)CC[C@]3(C)[C@H](CC[C@@H]4[C@@]5(C)CC[C@H](OC(C)=O)C(C)(C)[C@@H]5CC[C@]43C)[C@@H]12 | 8.9 µM | > 400 µM | > 400 µM | > 44.9 | – | – |
| CC(C)C(=O)O[C@H]1CC[C@]2(C)[C@H]3CC=C4[C@@H]5[C@@H](C)[C@H](C)CC[C@]5(C(=O)n5ccnc5)CC[C@@]4(C)[C@]3(C)CC[C@H]2C1(C)C | 13.6 µM | > 400 µM | > 400 µM | > 29.4 | – | – |
| C=C(C)[C@@H]1CC[C@]2(C(=O)O)CC[C@]3(C)[C@H](CC[C@@H]4[C@@]5(C)CC[C@H](OC(C)=O)C(C)(C)[C@@H]5CC[C@]43C)[C@@H]12 | 65.5 µM | > 400 µM | > 400 µM | > 6.11 | – | – |
| CC(=O)O[C@H]1CC[C@]2(C)[C@H]3CC=C4[C@@H]5[C@@H](C)[C@H](C)CC[C@]5(C(=O)O)CC[C@@]4(C)[C@]3(C)CC[C@H]2C1(C)C [O-ACETYLURSOLIC ACID] | 9.08 µM | > 400 µM | > 400 µM | > 44 | – | – |
| C=C(C)[C@@H]1CC[C@]2(C(=O)OC)CC[C@]3(C)[C@H](CC[C@@H]4[C@@]5(C)CCC(=O)C(C)(C)[C@@H]5CC[C@]43C)[C@@H]12 [METHYL BETULONATE] | > 100 µM | > 400 µM | > 400 µM | – | – | – |
| C[C@@H]1CC[C@H]2[C@@H](C)C(=O)O[C@@H]3O[C@@]4(C)CC[C@@H]1[C@]32OO4 [ARTEMISININ] | 0.0163 µM | – | – | – | – | – |
| COC(=O)[C@]12CC[C@@H](C)[C@H](C)[C@H]1C1=CC[C@@H]3[C@@]4(C)CCC(=O)C(C)(C)[C@@H]4CC[C@@]3(C)[C@]1(C)CC2 | > 100 µM | > 400 µM | > 400 µM | – | – | – |
| COC(=O)[C@]12CC[C@@H](C)[C@H](C)[C@H]1C1=CC[C@@H]3[C@@]4(C)CC[C@H](OC(=O)C(C)C)C(C)(C)[C@@H]4CC[C@@]3(C)[C@]1(C)CC2 | > 100 µM | > 400 µM | > 400 µM | – | – | – |
| CCCC(=O)O[C@H]1CC[C@]2(C)[C@H]3CC=C4[C@@H]5[C@@H](C)[C@H](C)CC[C@]5(C(=O)O)CC[C@@]4(C)[C@]3(C)CC[C@H]2C1(C)C | 13.3 µM | > 400 µM | > 400 µM | > 30 | 7 | 1.05 |
| C[C@H]1[C@H](C)CC[C@]2(C(=O)O)CC[C@]3(C)C(=CC[C@@H]4[C@@]5(C)CC[C@H](O)C(C)(C)[C@@H]5CC[C@]43C)[C@H]12 [URSOLIC ACID] | 50.6 µM | 99.9 µM | 114 µM | 2.24 | – | – |
| C=C(C)[C@@H]1CC[C@]2(C(=O)n3ccnc3)CC[C@]3(C)[C@H](CC[C@@H]4[C@@]5(C)CC[C@H](OC(=O)CCC)C(C)(C)[C@@H]5CC[C@]43C)[C@@H]12 | 57.6 µM | > 400 µM | > 400 µM | > 6.94 | – | – |
| C[C@H]1[C@H](C)CC[C@]2(C(=O)O)CC[C@]3(C)C(=CC[C@@H]4[C@@]5(C)CCC(=O)C(C)(C)[C@@H]5CC[C@]43C)[C@H]12 [URSONIC ACID] | 24.3 µM | > 400 µM | > 400 µM | > 16.5 | – | – |
| C=C(C)[C@@H]1CC[C@]2(C(=O)OC)CC[C@]3(C)[C@H](CC[C@@H]4[C@@]5(C)CC[C@H](OC(C)=O)C(C)(C)[C@@H]5CC[C@]43C)[C@@H]12 | > 100 µM | > 400 µM | > 400 µM | – | – | – |
| C=C(C)[C@@H]1CC[C@]2(C(=O)O)CC[C@]3(C)[C@H](CC[C@@H]4[C@@]5(C)CC[C@H](OC(=O)C(C)C)C(C)(C)[C@@H]5CC[C@]43C)[C@@H]12 | 12.1 µM | > 400 µM | > 400 µM | > 33 | – | – |
| CCCC(=O)O[C@H]1CC[C@]2(C)[C@H]3CC=C4[C@@H]5[C@@H](C)[C@H](C)CC[C@]5(C(=O)OC)CC[C@@]4(C)[C@]3(C)CC[C@H]2C1(C)C | > 100 µM | > 400 µM | > 400 µM | – | – | – |
| C=C(C)[C@@H]1CC[C@]2(C(=O)n3ccnc3)CC[C@]3(C)[C@H](CC[C@@H]4[C@@]5(C)CC[C@H](OC(=O)C(C)C)C(C)(C)[C@@H]5CC[C@]43C)[C@@H]12 | 29.6 µM | > 400 µM | > 400 µM | > 13.5 | – | – |
| C=C(C)[C@@H]1CC[C@]2(C(=O)n3ccnc3)CC[C@]3(C)[C@H](CC[C@@H]4[C@@]5(C)CCC(=O)C(C)(C)[C@@H]5CC[C@]43C)[C@@H]12 | 5.2 µM | > 400 µM | > 400 µM | > 76.8 | – | – |
| CC(=O)O[C@H]1CC[C@]2(C)[C@H]3CC=C4[C@@H]5[C@@H](C)[C@H](C)CC[C@]5(C(=O)n5ccnc5)CC[C@@]4(C)[C@]3(C)CC[C@H]2C1(C)C | 50.6 µM | > 400 µM | > 400 µM | > 7.9 | – | – |
| C=C(C)[C@@H]1CC[C@]2(C(=O)O)CC[C@]3(C)[C@H](CC[C@@H]4[C@@]5(C)CC[C@H](O)C(C)(C)[C@@H]5CC[C@]43C)[C@@H]12 [BETULINIC ACID] | 12.8 µM | > 400 µM | > 400 µM | > 31.4 | – | – |
| C=C(C)[C@@H]1CC[C@]2(C(=O)OC)CC[C@]3(C)[C@H](CC[C@@H]4[C@@]5(C)CC[C@H](OC(=O)CCC)C(C)(C)[C@@H]5CC[C@]43C)[C@@H]12 | > 100 µM | > 400 µM | > 400 µM | – | – | – |
| C=C(C)[C@@H]1CC[C@]2(C(=O)O)CC[C@]3(C)[C@H](CC[C@@H]4[C@@]5(C)CCC(=O)C(C)(C)[C@@H]5CC[C@]43C)[C@@H]12 [BETUNOLIC ACID] | 7.87 µM | > 400 µM | 150 µM | 19.1 | – | – |
| COC(=O)[C@]12CC[C@@H](C)[C@H](C)[C@H]1C1=CC[C@@H]3[C@@]4(C)CC[C@H](OC(C)=O)C(C)(C)[C@@H]4CC[C@@]3(C)[C@]1(C)CC2 | > 100 µM | > 400 µM | > 400 µM | – | – | – |
